Assay results as given in publication PMC3079198 (Journal of the American Chemical Society, 2011).

How the values were obtained:
[1] = system: H460 cells with wild type p53; experiment: Caspase-Glo 3/7 assay in H460 cells; format: cell-based, human; settings: 20 μM, 24 h
Outline: (§1)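 Human lung cancer cells, H460 (wild-type p53) and H1299 (p53 deleted), were exposed for 24 h to test compound at 20 μM. Controls were DMSO, a negative-control compound (20 μM) and a known MDM2 inhibitor as positive control (20 μM). Caspase 3/7 activity was then measured with the Caspase-Glo 3/7 assay kit.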

[2] = system: H1299 cells with deleted p53; experiment: Caspase-Glo 3/7 assay in H1299 cells; format: cell-based, human; settings: 20 μM, 24 h
Outline: as §1

## CC(C)(C)C[C@H]1N[C@@H](C(=O)NCCN2CCOCC2)[C@H](c2cccc(Cl)c2F)[C@@]12C(=O)Nc1cc(Cl)ccc12 [MI-63]
[1]
  induction of caspase 3/7 activity: ~5 fold
[2]
  effect on caspase 3/7 activity: no effect
